Results from ChEMBL document CHEMBL3244078, “Synthesis and antihypertensive activity of novel 3-hydrazino-5-phenyl-1,2,4-triazines” (J Med Chem, 1979).
The source made the active and inactive calls. The calls are words filed in the database; no cut-off is given here.

What was measured:
[1] = system: Rattus norvegicus; assay: Antihypertensive activity in spontaneously hypertensive rat assessed as drop in mean systolic blood pressure at 50 mg/kg, po followed by second dosing at 24 hrs measured after 28 hrs by tail cuff method relative to vehicle-treated control; assay type: functional, Artery
Summary of the method: (§1)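 Spontaneously hypertensive rats aged 12–16 weeks with systolic BP of 170 mmHg or greater, in groups of five. Dosed po as a solution or suspension in 0.25% methylcellulose at 5 mL/kg, with a second dose right after the 24-h reading. Tail-cuff systolic BP (capacitance transducer) was read predose as control, then at 4, 24, 28 and 48 h. Mean drop from predose; Student's t test, p < 0.05.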

[2] = system: Rattus norvegicus; assay: Antihypertensive activity in spontaneously hypertensive rat assessed as drop in mean systolic blood pressure at 50 mg/kg, po after 24 hrs by tail cuff method relative to vehicle-treated control; assay type: functional, Artery; summary of the method: as §1
[3] = system: Rattus norvegicus; assay: Antihypertensive activity in spontaneously hypertensive rat assessed as drop in mean systolic blood pressure at 50 mg/kg, po after 4 hrs by tail cuff method relative to vehicle-treated control; assay type: functional, Artery; summary of the method: as §1
[4] = system: Rattus norvegicus; assay: Antihypertensive activity in spontaneously hypertensive rat assessed as drop in mean systolic blood pressure at 50 mg/kg, po followed by second dosing at 24 hrs measured after 48 hrs by tail cuff method relative to vehicle-treated control; assay type: functional, Artery; summary of the method: as §1
[5] = Toxicity in ip dosed CF-1 mouse after 48 hrs; settings: in vivo
[6] = system: Rattus norvegicus; assay: Antihypertensive activity in spontaneously hypertensive rat assessed as drop in mean systolic blood pressure at 100 mg/kg, po after 4 hrs by tail cuff method relative to vehicle-treated control; assay type: functional, Artery
[7] = system: Rattus norvegicus; assay: Antihypertensive activity in spontaneously hypertensive rat assessed as drop in mean systolic blood pressure at 30 mg/kg, po followed by second dosing at 24 hrs measured after 48 hrs by tail cuff method relative to vehicle-treated control; assay type: functional, Artery
Summary of the method: (§2)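 Dose-response run of the primary SHR protocol: rats aged 12–16 weeks, systolic BP of 170 mmHg or greater, five per dose. Oral doses of 100, 30, 10 and 3 mg/kg in 0.25% methylcellulose, redosed immediately after the 24-h reading. Tail-cuff systolic BP read predose and at 4, 24, 28 and 48 h. Mean drop from predose; Student's t test, p < 0.05.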

[8] = system: Rattus norvegicus; assay: Antihypertensive activity in spontaneously hypertensive rat assessed as drop in mean systolic blood pressure at 10 mg/kg, po after 4 hrs by tail cuff method relative to vehicle-treated control; assay type: functional; summary of the method: as §2
[9] = system: Rattus norvegicus; assay: Antihypertensive activity in spontaneously hypertensive rat assessed as mean heart rate at 30 mg/kg, po followed by second dosing at 24 hrs measured after 48 hrs by tail cuff method relative to vehicle-treated control; assay type: functional
Summary of the method: (§3)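 Heart rate by biotachometer in the SHR dose-response protocol: five rats per dose, oral doses of 100, 30, 10 and 3 mg/kg in 0.25% methylcellulose, second dose right after the 24-h reading. Mean heart rate recorded predose and at 4, 24, 28 and 48 h.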

[10] = system: Rattus norvegicus; assay: Antihypertensive activity in spontaneously hypertensive rat assessed as drop in mean systolic blood pressure at 30 mg/kg, po after 4 hrs by tail cuff method relative to vehicle-treated control; assay type: functional, Artery; summary of the method: as §2
[11] = system: Rattus norvegicus; assay: Antihypertensive activity in spontaneously hypertensive rat assessed as mean heart rate at 100 mg/kg, po followed by second dosing at 24 hrs measured after 48 hrs by tail cuff method relative to vehicle-treated control; assay type: functional; summary of the method: as §3
[12] = system: Rattus norvegicus; assay: Antihypertensive activity in spontaneously hypertensive rat assessed as mean heart rate at 100 mg/kg, po followed by second dosing at 24 hrs measured after 28 hrs by tail cuff method relative to vehicle-treated control; assay type: functional; summary of the method: as §3
[13] = system: Rattus norvegicus; assay: Antihypertensive activity in spontaneously hypertensive rat assessed as drop in mean systolic blood pressure at 100 mg/kg, po followed by second dosing at 24 hrs measured after 48 hrs by tail cuff method relative to vehicle-treated control; assay type: functional, Artery
[14] = system: Rattus norvegicus; assay: Antihypertensive activity in spontaneously hypertensive rat assessed as drop in mean systolic blood pressure at 30 mg/kg, po after 24 hrs by tail cuff method relative to vehicle-treated control; assay type: functional, Artery; summary of the method: as §2
[15] = system: Rattus norvegicus; assay: Antihypertensive activity in spontaneously hypertensive rat assessed as drop in mean systolic blood pressure at 30 mg/kg, po followed by second dosing at 24 hrs measured after 28 hrs by tail cuff method relative to vehicle-treated control; assay type: functional, Artery; summary of the method: as §2
[16] = system: Rattus norvegicus; assay: Antihypertensive activity in spontaneously hypertensive rat assessed as drop in mean systolic blood pressure at 10 mg/kg, po after 24 hrs by tail cuff method relative to vehicle-treated control; assay type: functional; summary of the method: as §2
[17] = system: Rattus norvegicus; assay: Antihypertensive activity in spontaneously hypertensive rat assessed as mean heart rate at 3 mg/kg, po followed by second dosing at 24 hrs measured after 48 hrs by tail cuff method relative to vehicle-treated control; assay type: functional; summary of the method: as §3
[18] = system: Rattus norvegicus; assay: Antihypertensive activity in spontaneously hypertensive rat assessed as drop in mean systolic blood pressure at 10 mg/kg, po followed by second dosing at 24 hrs measured after 48 hrs by tail cuff method relative to vehicle-treated control; assay type: functional; summary of the method: as §2
[19] = system: Rattus norvegicus; assay: Antihypertensive activity in spontaneously hypertensive rat assessed as mean heart rate at 100 mg/kg, po after 24 hrs by tail cuff method relative to vehicle-treated control; assay type: functional; summary of the method: as §3
[20] = system: Rattus norvegicus; assay: Antihypertensive activity in spontaneously hypertensive rat assessed as mean heart rate at 3 mg/kg, po after 4 hrs by tail cuff method relative to vehicle-treated control; assay type: functional; summary of the method: as §3
[21] = system: Rattus norvegicus; assay: Antihypertensive activity in spontaneously hypertensive rat assessed as drop in mean systolic blood pressure at 100 mg/kg, po after 24 hrs by tail cuff method relative to vehicle-treated control; assay type: functional, Artery
[22] = system: Rattus norvegicus; assay: Antihypertensive activity in spontaneously hypertensive rat assessed as mean heart rate at 30 mg/kg, po after 24 hrs by tail cuff method relative to vehicle-treated control; assay type: functional; summary of the method: as §3
[23] = system: Rattus norvegicus; assay: Antihypertensive activity in spontaneously hypertensive rat assessed as mean heart rate at 30 mg/kg, po after 4 hrs by tail cuff method relative to vehicle-treated control; assay type: functional; summary of the method: as §3
[24] = system: Rattus norvegicus; assay: Antihypertensive activity in spontaneously hypertensive rat assessed as mean heart rate at 10 mg/kg, po followed by second dosing at 24 hrs measured after 48 hrs by tail cuff method relative to vehicle-treated control; assay type: functional; summary of the method: as §3
[25] = system: Rattus norvegicus; assay: Antihypertensive activity in spontaneously hypertensive rat assessed as drop in mean systolic blood pressure at 100 mg/kg, po followed by second dosing at 24 hrs measured after 28 hrs by tail cuff method relative to vehicle-treated control; assay type: functional, Artery
[26] = system: Rattus norvegicus; assay: Antihypertensive activity in spontaneously hypertensive rat assessed as drop in mean systolic blood pressure at 10 mg/kg, po followed by second dosing at 24 hrs measured after 28 hrs by tail cuff method relative to vehicle-treated control; assay type: functional; summary of the method: as §2
[27] = system: Rattus norvegicus; assay: Antihypertensive activity in spontaneously hypertensive rat assessed as mean heart rate at 10 mg/kg, po after 4 hrs by tail cuff method relative to vehicle-treated control; assay type: functional; summary of the method: as §3
[28] = system: Rattus norvegicus; assay: Antihypertensive activity in spontaneously hypertensive rat assessed as mean heart rate at 10 mg/kg, po after 24 hrs by tail cuff method relative to vehicle-treated control; assay type: functional; summary of the method: as §3
[29] = system: Rattus norvegicus; assay: Antihypertensive activity in spontaneously hypertensive rat assessed as mean heart rate at 10 mg/kg, po followed by second dosing at 24 hrs measured after 28 hrs by tail cuff method relative to vehicle-treated control; assay type: functional; summary of the method: as §3
[30] = system: Rattus norvegicus; assay: Antihypertensive activity in spontaneously hypertensive rat assessed as mean heart rate at 30 mg/kg, po followed by second dosing at 24 hrs measured after 28 hrs by tail cuff method relative to vehicle-treated control; assay type: functional; summary of the method: as §3
[31] = system: Rattus norvegicus; assay: Antihypertensive activity in spontaneously hypertensive rat assessed as mean heart rate at 3 mg/kg, po followed by second dosing at 24 hrs measured after 28 hrs by tail cuff method relative to vehicle-treated control; assay type: functional; summary of the method: as §3
[32] = system: Rattus norvegicus; assay: Antihypertensive activity in spontaneously hypertensive rat assessed as mean heart rate at 3 mg/kg, po after 24 hrs by tail cuff method relative to vehicle-treated control; assay type: functional; summary of the method: as §3
[33] = system: Rattus norvegicus; assay: Antihypertensive activity in spontaneously hypertensive rat assessed as mean heart rate at 100 mg/kg, po after 4 hrs by tail cuff method relative to vehicle-treated control; assay type: functional; summary of the method: as §3

SMILES	LD50 at 48 h [5] [mg/kg]	Activity [6] [mmHg]	Activity [7] [mmHg]	Activity [9] [bpm]	Activity [10] [mmHg]	Activity [11] [bpm]	Activity [12] [bpm]	Activity [14] [mmHg]	Activity [15] [mmHg]	Activity [17] [bpm]	Activity [20] [bpm]	Activity [22] [bpm]	Activity [23] [bpm]	Activity [24] [bpm]	Activity [27] [bpm]	Activity [28] [bpm]	Activity [29] [bpm]	Activity [30] [bpm]	Activity [31] [bpm]	Activity [32] [bpm]	also measured
NNc1nncc(-c2ccccc2)n1	56																				Activity [1]: 58 mmHg; Activity [2]: 43 mmHg; Activity [3]: 30 mmHg; Activity [4]: 60 mmHg
CC(=O)NNc1nncc(-c2cccc(Cl)c2)n1	> 300	20	19	462	16	490	482	14	19	442	422	438	400	448	458	460	448	460	436	430	Activity ([8]; Artery): inactive; Activity [13]: 55 mmHg; Activity ([16]; Artery): inactive; Activity ([18]; Artery): inactive; Activity [19]: 482 bpm; Activity [21]: 23 mmHg; Activity [25]: 50 mmHg; Activity ([26]; Artery): inactive; Activity [33]: 478 bpm
Cl.O.O=C(NNc1nncc(-c2ccccc2)n1)C12CC3CC(CC(C3)C1)C2	> 300	42	11	392	20	458	442	12	18	426	445	412	410	422	468	446	428	380	418	420	Activity ([8]; Artery): inactive; Activity [13]: 35 mmHg; Activity ([16]; Artery): inactive; Activity ([18]; Artery): inactive; Activity [19]: 428 bpm; Activity [21]: 70 mmHg; Activity [25]: 46 mmHg; Activity ([26]; Artery): inactive; Activity [33]: 446 bpm
Br.NCC(=O)NNc1nncc(-c2ccccc2)n1.O	75																				Activity [1]: 105 mmHg; Activity [2]: 35 mmHg; Activity [3]: 41 mmHg; Activity [4]: 91 mmHg
NNc1nncc2ccccc12 [HYDRALAZINE]	100		14	448	88			60	47	432	448	480	492	448	504	468	428	496	444	392	Activity [8]: 60 mmHg; Activity [16]: 38 mmHg; Activity [18]: 10 mmHg; Activity [26]: 10 mmHg
O=C(NNc1nncc(-c2ccc(Cl)c(Cl)c2)n1)C(F)(F)F	> 300	30	16	426	18	438	438	18	18	424	430	438	444	400	412	438	448	435	428	424	Activity [8]: 16 mmHg; Activity [13]: 25 mmHg; Activity [16]: 12 mmHg; Activity [18]: 15 mmHg; Activity [19]: 462 bpm; Activity [21]: 29 mmHg; Activity [25]: 35 mmHg; Activity [26]: 17 mmHg; Activity [33]: 472 bpm
